Laboratory results from ChEMBL document CHEMBL1139485, “Tricyclic pyrazoles. 3. Synthesis, biological evaluation, and molecular modeling of analogues of the cannabinoid antagonist 8-chloro-1-(2',4'-dichlorophenyl)-N-piperidin-1-yl-1,4,5,6-tetrahydrobenzo[6,7]cyclohepta[1,2-c]pyrazole-3-carboxamide” (J Med Chem, 2005).
Calls of active or inactive are those of the source. No cut-off for these calls is given here.

Assays:
Cannabinoid receptor 1 = Cannabinoid receptor 1 (Mus musculus, UniProt P47746); assay: Displacement of [3H]CP-55940 from CB1 receptor in CD1 mouse brain; format: tissue-based
Outline: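 Membranes from male CD-1 mouse brain (minus cerebellum) for CB1 or spleen for CB2, prepared in ice-cold TME buffer (50 mM Tris-HCl, 1 mM EDTA, 3.0 mM MgCl2, pH 7.4). 30–80 μg protein incubated with 0.5–1 nM [3H]CP-55,940, 1 h, 30 °C, with 5 mg/mL fatty-acid-free BSA. Nonspecific binding defined by 1 μM CP-55,940. Filtration, scintillation counting. IC50 from sigmoid fit converted to Ki. Triplicate, ≥5 experiments.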

Cannabinoid receptor 2 = Cannabinoid receptor 2 (Mus musculus, UniProt P47936); assay: Displacement of [3H]CP-55940 from CB2 receptor in CD1 mouse spleen; format: tissue-based
Outline: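 Membranes from male CD-1 mouse brain (minus cerebellum) for CB1 or spleen for CB2, prepared in ice-cold TME buffer (50 mM Tris-HCl, 1 mM EDTA, 3.0 mM MgCl2, pH 7.4). Filtration, scintillation counting. IC50 from sigmoid fit converted to Ki. Triplicate, ≥5 experiments.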

[1] = target: Cannabinoid receptor (Mus musculus) (UniProt P47746+P47936); assay: Selectivity for CB1 receptor over CB2 receptor in CD1 mouse; format: protein assay
Mus musculus [2] = assay: Effect on upper gastrointestinal motility in CD1 mouse at 0.1 mg/kg, ip; format: functional, organism-based; design: dose 0.1 mg/kg
Outline: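 Male CD-1 mice (20–35 g), n = 15–20 per group. Drug in saline with 0.1% Tween-80 (12.5 mL/kg) given ip 30 min before intragastric red carmine (6 wt %/v in 0.5% methylcellulose, 0.3 mL/mouse). Mice killed 20 min later. Distance reached by the marker head expressed as % of small intestine length (pylorus to ileocaecal junction). Mean ± SEM.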

Mus musculus [3] = assay: Reversal of 0.5 mg/kg WIN-55212-2-induced inhibitory effect on upper gastrointestinal motility in CD1 mouse at 0.1 mg/kg ip; format: functional, organism-based
Outline: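 Male CD-1 mice, n = 15–20 per group. Test drug 0.1 mg/kg ip given 10 min before WIN 55,212-2 (0.5 mg/kg ip), both in saline with 0.1% Tween-80. Intragastric carmine marker 20 min after agonist; mice killed 20 min later. Transit measured as % of small intestine length travelled by marker. ANOVA with Newman–Keuls test.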

Mus musculus [4] = assay: Increase in upper gastrointestinal motility in CD1 mouse at 0.5 to 1 mg/kg, ip; format: functional; conditions: dose mg/kg 0.5-1; route intraperitoneal
Outline: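 Male CD-1 mice (20–35 g), n = 15–20 per group. Compound given ip in saline with 0.1% Tween-80, 30 min before intragastric red carmine marker (6% suspension in 0.5% methylcellulose, 0.3 mL/mouse). Killed 20 min later. Distance travelled by the marker head expressed as % of small-intestine length (pylorus to ileocaecal junction). Group mean ± SEM versus vehicle-treated mice, by ANOVA/Newman–Keuls.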

Cannabinoid receptor 2, sequence (P47936 whole entry): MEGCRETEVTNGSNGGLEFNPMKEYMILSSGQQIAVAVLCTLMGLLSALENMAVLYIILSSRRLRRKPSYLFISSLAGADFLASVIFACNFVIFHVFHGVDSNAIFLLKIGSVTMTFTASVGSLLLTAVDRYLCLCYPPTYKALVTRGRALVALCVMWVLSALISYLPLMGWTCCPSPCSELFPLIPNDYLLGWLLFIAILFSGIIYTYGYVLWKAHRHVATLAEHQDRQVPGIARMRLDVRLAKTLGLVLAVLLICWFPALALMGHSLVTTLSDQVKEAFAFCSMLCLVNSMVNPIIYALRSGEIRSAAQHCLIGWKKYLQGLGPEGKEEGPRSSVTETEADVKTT
Cannabinoid receptor 1, sequence (P47746 whole entry): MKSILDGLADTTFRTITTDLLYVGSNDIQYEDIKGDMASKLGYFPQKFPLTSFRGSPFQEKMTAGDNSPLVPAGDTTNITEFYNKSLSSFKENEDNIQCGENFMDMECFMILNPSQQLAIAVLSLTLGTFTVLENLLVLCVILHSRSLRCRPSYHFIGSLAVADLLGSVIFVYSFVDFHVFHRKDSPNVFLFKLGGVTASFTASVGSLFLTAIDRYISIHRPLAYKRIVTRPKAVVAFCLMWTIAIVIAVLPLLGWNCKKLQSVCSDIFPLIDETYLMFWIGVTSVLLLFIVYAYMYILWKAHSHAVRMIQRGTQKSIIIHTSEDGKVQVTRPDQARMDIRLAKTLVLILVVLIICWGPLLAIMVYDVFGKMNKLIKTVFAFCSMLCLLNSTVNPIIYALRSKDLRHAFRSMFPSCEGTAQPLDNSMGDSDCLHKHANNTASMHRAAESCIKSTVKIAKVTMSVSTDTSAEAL
Cannabinoid receptor (Mus musculus), sequence (P47746 whole entry, looked up): as the sequence (P47746 whole entry) above
Cannabinoid receptor (Mus musculus), sequence (P47936 whole entry, looked up): as the sequence (P47936 whole entry) above

COc1ccc(NC(=O)c2nn(-c3ccc(Cl)cc3Cl)c3c2CCCc2cc(Cl)ccc2-3)cc1
Ki (Cannabinoid receptor 1): 0.013 nM (antagonist) | Ki (Cannabinoid receptor 2): 43.3 nM (antagonist) | Ratio Ki [1]: 3300

O=C(NN1CCCCC1)c1nn(-c2ccc(Cl)cc2Cl)c2c1CCCc1ccccc1-2
Ki (Cannabinoid receptor 1): 168 nM (antagonist) | Ki (Cannabinoid receptor 2): 18.1 nM (antagonist) | Ratio Ki [1]: 0.11

O=C(NN1CCCC1)c1nn(-c2ccc(Cl)cc2Cl)c2c1CCCc1cc(Cl)ccc1-2
Ki (Cannabinoid receptor 1): 0.004 nM (antagonist) | Ki (Cannabinoid receptor 2): 45 nM (antagonist) | Ratio Ki [1]: 11200

O=C(NC1CCCCC1)c1nn(-c2ccc(Cl)cc2Cl)c2c1CCCc1cc(Cl)ccc1-2
Ki (Cannabinoid receptor 1): 0.3 nM (antagonist) | Ki (Cannabinoid receptor 2): 0.65 nM (antagonist) | Ratio Ki [1]: 2.16

O=C(Nc1ccc(Cl)c(Cl)c1)c1nn(-c2ccc(Cl)cc2Cl)c2c1CCCc1cc(Cl)ccc1-2
Ki (Cannabinoid receptor 1): 25.8 nM (antagonist) | Ki (Cannabinoid receptor 2): > 500 nM

Cc1ccc(NC(=O)c2nn(-c3ccc(Cl)cc3Cl)c3c2CCCc2cc(Cl)ccc2-3)cc1
Ki (Cannabinoid receptor 1): 5.74 nM (antagonist) | Ki (Cannabinoid receptor 2): 65 nM (antagonist) | Ratio Ki [1]: 11.3

O=C(NN1CCCCC1)c1nn(-c2ccc(Cl)cc2Cl)c2c1CCCc1cc(Cl)ccc1-2
Ki (Cannabinoid receptor 1): 0.00035 nM (antagonist) | Ki (Cannabinoid receptor 2): 21 nM (antagonist) | Ratio Ki [1]: 60000

O=C(Nc1ccccc1)c1nn(-c2ccc(Cl)cc2Cl)c2c1CCCc1cc(Cl)ccc1-2
Ki (Cannabinoid receptor 1): 4.35 nM (antagonist) | Ki (Cannabinoid receptor 2): 1.45 nM (antagonist) | Ratio Ki [1]: 0.33

Cc1ccc2c(c1)CCCc1c(C(=O)NN3CCCCC3)nn(-c3ccc(Cl)cc3Cl)c1-2
Ki (Cannabinoid receptor 1): 0.0052 nM (antagonist) | Ki (Cannabinoid receptor 2): 0.46 nM (antagonist) | Ratio Ki [1]: 88.5

O=C(NN1CCCCCC1)c1nn(-c2ccc(Cl)cc2Cl)c2c1CCCc1cc(Cl)ccc1-2
Ki (Cannabinoid receptor 1): 0.001 nM (antagonist) | Ki (Cannabinoid receptor 2): 2 nM (antagonist) | Ratio Ki [1]: 2000 | Activity (Mus musculus [2]): inactive | Activity (Mus musculus [3]): Active | Activity (Mus musculus [4]): 65%

O=C(Nc1ccc(Cl)cc1)c1nn(-c2ccc(Cl)cc2Cl)c2c1CCCc1cc(Cl)ccc1-2
Ki (Cannabinoid receptor 1): 2.5 nM (antagonist) | Ki (Cannabinoid receptor 2): 79 nM (antagonist) | Ratio Ki [1]: 31.6

O=C(NN1CCCCC1)c1nn(-c2ccc(Cl)cc2Cl)c2c1CCCc1c(Cl)cccc1-2
Ki (Cannabinoid receptor 1): 9.84 nM (antagonist) | Ki (Cannabinoid receptor 2): 31.6 nM (antagonist) | Ratio Ki [1]: 3.21

O=C(NN1CCCCC1)c1nn(-c2ccc(Cl)cc2Cl)c2c1CCCc1cc(Br)ccc1-2
Ki (Cannabinoid receptor 1): 0.008 nM (antagonist) | Ki (Cannabinoid receptor 2): 37 nM (antagonist) | Ratio Ki [1]: 4620

Cc1ccc2c(c1)CCCc1c(C(=O)NN3CCCC3)nn(-c3ccc(Cl)cc3Cl)c1-2
Ki (Cannabinoid receptor 1): 0.11 nM (antagonist) | Ki (Cannabinoid receptor 2): 386 nM (antagonist) | Ratio Ki [1]: 3510

O=C(NN1CCCCC1)c1nn(-c2ccc(Cl)cc2Cl)c2c1CCc1cc(Cl)ccc1-2
Ki (Cannabinoid receptor 1): 14.8 nM (antagonist) | Ki (Cannabinoid receptor 2): 227 nM (antagonist) | Ratio Ki [1]: 15.3

O=C(NN1CCCCC1)c1nn(-c2ccc(Cl)cc2Cl)c2c1CCCc1ccc(Cl)cc1-2
Ki (Cannabinoid receptor 1): 31.2 nM (antagonist) | Ki (Cannabinoid receptor 2): 26.8 nM (antagonist) | Ratio Ki [1]: 0.86

O=C(NN1CCCCC1)c1nn(-c2ccc(Cl)cc2Cl)c2c1Cc1cc(Cl)ccc1-2
Ki (Cannabinoid receptor 1): 2050 nM (antagonist) | Ki (Cannabinoid receptor 2): 0.34 nM (antagonist) | Ratio Ki [1]: 0.000166
